ChEMBL document CHEMBL1125466, “Synthesis and antiulcer activity of N-substituted N'-[3-[3-(piperidinomethyl)phenoxy]propyl]ureas: histamine H2-receptor antagonists with a potent mucosal protective activity” (J Med Chem, 1992)

Assays:
Rattus norvegicus [1] = test: Gastric antisecretory activity in rat (in vivo); assay type: functional
Summary of the method: (§1)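 Male Donryu or Wistar rats, 170-310 g, fasted 24 h. Under urethane anesthesia the pylorus was ligated (acute fistula). Compound, suspended in 1% gum arabic, given intraduodenally after the second gastric juice collection, usually at 10 mg/kg. Acid output compared with vehicle mean. Percent inhibition given as mean ± SE, 2-5 animals per group.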

Rattus norvegicus [2] = test: In vivo gastric antisecretory activity in acute fistula rats; assay type: functional, Stomach; design: concentration or dose not given beside the values; summary of the method: as §1
Histamine H2 receptor [3] = target: T1, Histamine H2 receptor (Cavia porcellus, UniProt P47747); test: In vitro inhibitory activity against histamine H2-receptor in isolated Guinea pig right atria.; settings: read-out: pA2 (converted)
Rattus norvegicus [4] = test: In vivo gastric mucosal protective activity against gastric mucosal lesions induced by 0.6 N HCl in rats.; assay type: functional, Gastric mucosa; design: concentration or dose not given beside the values
Summary of the method: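 Male Donryu or Wistar rats, 150-230 g, deprived of food and water 24 h. Compound given orally (25 mg/kg) 1.5 h before 1 mL 0.6 N HCl po. Killed 1 h after HCl. Stomach fixed with 0.5% formalin, and glandular lesion lengths measured. Percent inhibition compared with vehicle, mean ± SE, 5-10 animals.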

Rattus norvegicus [5] = test: In Vivo gastric Mucosal protective activity against gastric mucosal lesions induced by 0.6 N HCl in rats. (200 mg/kg, po); assay type: functional, Gastric mucosa
Summary of the method: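 Oral dosing at 200 mg/kg, 1.5 h before 1 mL of 0.6 N HCl, in male Donryu or Wistar rats (150-230 g) deprived of food and water 24 h. Killed 1 h later. Stomach formalin-fixed and glandular lesion length scored against vehicle. Percent inhibition given as mean ± SE.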

Histamine H2 receptor [6] = target: T1, Histamine H2 receptor; test: Compound was evaluated in vitro inhibitory activity against histamine H2 receptor in isolated Guinea pig right atria.; settings: read-out: pA2 (converted)
Rattus norvegicus [7] = test: In vivo gastric antisecretory activity in acute fistula rats.; assay type: functional, Stomach; summary of the method: as §1

T1 sequence (P47747 whole entry): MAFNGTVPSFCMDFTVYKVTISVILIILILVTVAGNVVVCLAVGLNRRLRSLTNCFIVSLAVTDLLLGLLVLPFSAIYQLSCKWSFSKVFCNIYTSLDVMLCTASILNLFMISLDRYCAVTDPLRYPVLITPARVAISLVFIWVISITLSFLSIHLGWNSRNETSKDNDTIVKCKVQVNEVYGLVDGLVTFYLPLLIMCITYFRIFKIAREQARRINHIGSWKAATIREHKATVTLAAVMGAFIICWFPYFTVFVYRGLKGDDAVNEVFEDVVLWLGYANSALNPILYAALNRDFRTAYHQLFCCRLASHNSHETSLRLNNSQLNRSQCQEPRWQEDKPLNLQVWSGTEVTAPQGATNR

Compound | AS activity class (Rattus norvegicus [1]) | Inhibition (Rattus norvegicus [2]) [%] | Kb (Histamine H2 receptor [3]) [nM] | Inhibition (Rattus norvegicus [4]) [%] | Inhibition (Rattus norvegicus [5]) [%] | Kb (Histamine H2 receptor [6]) [nM] | Inhibition (Rattus norvegicus [7]) [%] | inhibition (Rattus norvegicus [5]; Gastric mucosa) [%]
CCC(C)NC(=O)NCCCOc1cccc(CN2CCCCC2)c1 (stereo unspecified) | 2 | 55.1 | 95.5 | 17.7 |  |  |  | 
NC(N)=Nc1nc(CSCC/C(N)=N/S(N)(=O)=O)cs1 [FAMOTIDINE] |  |  | 100 |  | 7.9 |  |  | 
O=C(NCCCOc1cccc(CN2CCCCC2)c1)Nc1ccc([N+](=O)[O-])cc1 | 1 |  |  | 23.4 |  | 178 | 9 | 
CC(C)CNC(=O)NCCCOc1cccc(CN2CCCCC2)c1 | 2 | 40.3 | 170 | 43.3 |  |  |  | 
CC(C)NC(=O)NCCCOc1cccc(CN2CCCCC2)c1 | 3 | 71.3 | 43.7 | 72.9 |  |  |  | 
O=C(NCCCOc1cccc(CN2CCCCC2)c1)NC1CC1 | 3 | 87.5 | 47.9 | 49.4 |  |  |  | 
O=C(NCCCOc1cccc(CN2CCCCC2)c1)Nc1ccc2c(c1)OCO2 | 2 | 48.9 | 288 | 47.1 |  |  |  | 
CNC(=C[N+](=O)[O-])NCCSCc1ccc(CN(C)C)o1 [RANITIDINE] |  |  |  |  | -16.8 | 64.6 |  | 
O=C(NCCCOc1cccc(CN2CCCCC2)c1)Nc1cccc(Cl)c1 | 1 | -44.9 | 316 | 43.3 |  |  |  | 
COc1ccccc1NC(=O)NCCCOc1cccc(CN2CCCCC2)c1 | 1 | -57.4 | 776 | 31.7 |  |  |  | 
CCCCNC(=O)NCCCOc1cccc(CN2CCCCC2)c1 | 3 | 83 | 81.3 | 67.5 |  |  |  | 
COc1ccc(OC)c(NC(=O)NCCCOc2cccc(CN3CCCCC3)c2)c1 | 1 | -30.8 | 158 | 34.7 |  |  |  | 
O=C(NCCCOc1cccc(CN2CCCCC2)c1)NC1CCCCC1 | 3 | 77.9 | 43.7 | 39.3 |  |  |  | 
O=C(NCCCOc1cccc(CN2CCCCC2)c1)Nc1cccc(C(F)(F)F)c1 | 1 | 7.8 | 813 | -4.9 |  |  |  | 
O=C(NCCCOc1cccc(CN2CCCCC2)c1)Nc1cccc([N+](=O)[O-])c1 | 1 | -23.9 | 269 | 40.9 |  |  |  | 
O=C(NCCF)NCCCOc1cccc(CN2CCCCC2)c1 | 3 | 98.7 | 85.1 | 36 |  |  |  | 
CCOc1ccc(NC(=O)NCCCOc2cccc(CN3CCCCC3)c2)cc1 | 2 | 54.1 | 490 | 32.7 |  |  |  | 

Compound | AS activity class (Rattus norvegicus [1]) | Inhibition (Rattus norvegicus [2]) [%] | Kb (Histamine H2 receptor [3]) [nM] | Inhibition (Rattus norvegicus [4]) [%] | Inhibition (Rattus norvegicus [5]) [%] | Kb (Histamine H2 receptor [6]) [nM] | Inhibition (Rattus norvegicus [7]) [%] | inhibition (Rattus norvegicus [5]; Gastric mucosa) [%]
CN/C(=N\CCSCc1nc[nH]c1C)NC#N [CIMETIDINE] |  |  |  |  | -42.2 |  |  | 
CCCNC(=O)NCCCOc1cccc(CN2CCCCC2)c1 | 3 | 96.6 | 97.7 | 73.5 |  |  |  | 
COc1cccc(NC(=O)NCCCOc2cccc(CN3CCCCC3)c2)c1 | 2 | 53.2 | 200 | 48.2 |  |  |  | 
COc1ccc(N/C(S)=N/CCCOc2cccc(CN3CCCCC3)c2)cc1 |  | -5.5 | 4370 | 51.6 |  |  |  | 
CNC(=O)NCCCOc1cccc(CN2CCCCC2)c1 | 3 | 93.3 | 155 | 64.7 |  |  |  | 
O=C(NCCCOc1cccc(CN2CCCCC2)c1)Nc1ccc(C(F)(F)F)cc1 | 1 | 3.8 | 1700 | 51 |  |  |  | 
COc1ccc(NC(=O)NCCCOc2cccc(CN3CCCCC3)c2)cc1 | 3 | 73.5 | 631 | 40.9 |  |  |  | 
Nc1cccc(NC(=O)NCCCOc2cccc(CN3CCCCC3)c2)c1 | 3 |  |  | 47.2 |  | 155 | 95 | 
TEPRENONE |  |  |  |  |  |  |  | 42.7
O=C(NCCCOc1cccc(CN2CCCCC2)c1)Nc1ccc(Cl)cc1 | 1 | 28.2 | 631 | 33.9 |  |  |  | 
O=C(NCCCOc1cccc(CN2CCCCC2)c1)NCc1ccccc1 | 2 | 54.2 | 347 | 61 |  |  |  | 
O=C(NCCCOc1cccc(CN2CCCCC2)c1)Nc1ccccc1 | 1 | 12.6 | 126 | 44.3 |  |  |  | 
Cc1ccc(NC(=O)NCCCOc2cccc(CN3CCCCC3)c2)cc1 | 1 | -45.5 | 631 | 40.1 |  |  |  | 
CC(C)(C)NC(=O)NCCCOc1cccc(CN2CCCCC2)c1 | 1 | -56 | 2090 | 28.5 |  |  |  | 
COc1ccc(NC(=O)NCCCOc2cccc(CN3CCCCC3)c2)c(OC)c1 | 1 | 13.1 | 2240 | 55.7 |  |  |  | 
CCNC(=O)NCCCOc1cccc(CN2CCCCC2)c1 [DALCOTIDINE] | 3 | 71.8 | 40.7 | 77.9 |  |  |  | 
